Source: ChEMBL document CHEMBL3877288, “Identification and biochemical characterization of DC07090 as a novel potent small molecule inhibitor against human enterovirus 71 3C protease by structure-based virtual screening” (Eur J Med Chem, 2016)
Calls of active or inactive are those of the source. No cut-off for these calls is given here.

Experiments:
[1] = system: Enterovirus A71; test: Inhibition of recombinant N-terminal 6His-tagged EV71 3C protease expressed in Escherichia coli Rosetta using substrate Dabcyl-RTATVQGPSLDFE-Edans at 50 uM after 30 mins by fluorescence assay
Summary of the method: (§1)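 Preincubated with compound in DMSO for 30 min at 30 °C. Ex 340/Em 500 nm; initial velocity over the first 600 s. Inhibition relative to DMSO control; mean of three experiments. IC50 from serial dilutions.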

[2] = Inhibition of recombinant N-terminal 6His-tagged EV71 3C protease expressed in Escherichia coli Rosetta using substrate Dabcyl-RTATVQGPSLDFE-Edans preincubated for 30 mins followed by substrate addition; design: species or system Enterovirus A71; summary of the method: as §1
[3] = system: Enterovirus A71; test: Antiviral activity against EV71 infected in human RD cells assessed as reduction in viral plaque formation after 1 hr by crystal violet staining method; assay type: functional, cell-based; conditions: Enterovirus A
[4] = system: Enterovirus A71; test: Antiviral activity against EV71 infected in human RD cells assessed as protection against virus infection after 72 hrs by MTS assay; assay type: functional, cell-based; conditions: Enterovirus A
[5] = system: Enterovirus A71; test: Ratio of IC50 for recombinant N-terminal 6His-tagged EV71 3C protease to IC50 for EV71 3C protease A144S mutant
[6] = system: Coxsackievirus; test: Antiviral activity against Coxsackievirus A16 assessed as reduction in viral replication after 72 hrs by CellTiter-glo luminescent cell viability assay; assay type: functional; conditions: A16, 72 h
Summary of the method: (§2)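 RD cells seeded at 1 × 10^4/mL in DMEM with 10% FBS and antibiotics, grown 24 h at 37 °C, 5% CO2. Virus (EV71 50 TCID50; CVA16 100 TCID50) mixed with serial compound dilutions, added to cells and held 72 h at 37 °C. Protection read by CellTiter-Glo luminescence. EC50 is the concentration cutting virus-induced cell death by 50% versus virus control. Triplicate, run at least twice.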

[7] = Inhibition of EV71 3C protease F25W mutant using substrate Dabcyl-RTATVQGPSLDFE-Edans at 0.1 to 10 uM preincubated for 30 mins followed by substrate addition by fluorescence assay; design: species or system Enterovirus A71
[8] = system: Enterovirus A71; test: Inhibition of EV71 3C protease F25A mutant using substrate Dabcyl-RTATVQGPSLDFE-Edans at 0.1 to 10 uM preincubated for 30 mins followed by substrate addition by fluorescence assay
[9] = system: Enterovirus A71; test: Ratio of IC50 for recombinant N-terminal 6His-tagged EV71 3C protease to IC50 for EV71 3C protease F25W mutant
[10] = system: Enterovirus A71; test: (§3) Binding affinity to recombinant N-terminal 6His-tagged EV71 3C protease expressed in Escherichia coli Rosetta after 1 hr by intrinsic fluorescence quenching assay
Summary of the method: (§4)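 Compound dilutions were mixed with 2 µM 3Cpro (wild type or mutants) for 1 h on ice, then held 5 min in the dark in a 1 cm quartz cell. Trp emission spectra recorded from 300 to 400 nm at 25 °C, with maximum at 340 nm. Kd derived from dose-dependent quenching.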

[11] = as §3; design: species or system Enterovirus A71; summary of the method: as §4
[12] = Competitive inhibition of recombinant N-terminal 6His-tagged EV71 3C protease expressed in Escherichia coli Rosetta using substrate Dabcyl-RTATVQGPSLDFE-Edans by Dixon plot; design: species or system Enterovirus A71
Summary of the method: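 Same fluorogenic 3Cpro activity assay (8 µM enzyme, 30 min preincubation at 30 °C, Ex 340/Em 500 nm, initial rates) run at inhibitor 0–20 µM and substrate 40–150 µM. Mechanism assigned from Lineweaver–Burk plots; Ki obtained from Dixon plots.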

[13] = Inhibition of EV71 3C protease A144S mutant using substrate Dabcyl-RTATVQGPSLDFE-Edans preincubated for 30 mins followed by substrate addition by fluorescence assay; design: species or system Enterovirus A71
[14] = system: Enterovirus A71; test: Antiviral activity against EV71 assessed as reduction in viral replication after 72 hrs by CellTiter-glo luminescent cell viability assay; assay type: functional; conditions: Enterovirus A; summary of the method: as §2
[15] = Cytotoxicity against human RD cells after 48 hrs by CellTiter-glo luminescent cell viability assay; assay type: toxicity, cell-based
Summary of the method: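 RD cells plated at 1 × 10^3 per well in DMEM with 10% FBS and antibiotics, cultured overnight at 37 °C, 5% CO2. Compound added at 0–200 µM (final) for 48 h at 37 °C. CellTiter-Glo luminescence read. Inhibition = 1 − RLU(treated)/RLU(cell control) × 100%. CC50 obtained by regression analysis.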

[16] = Binding affinity to EV71 3C protease F25A mutant after 1 hr by intrinsic fluorescence quenching assay; design: species or system Enterovirus A71
[17] = Binding affinity to EV71 3C protease F25W mutant after 1 hr by intrinsic fluorescence quenching assay; design: species or system Enterovirus A71
[18] = Binding affinity to recombinant N-terminal 6His-tagged EV71 3C protease expressed in Escherichia coli Rosetta by surface plasmon resonance assay; design: species or system Enterovirus A71
Summary of the method: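 Compound concentrations in HBS-EP were injected at 30 µL/min for 60 s, with 120 s dissociation, on a Biacore 3000. Kd fitted with a 1:1 Langmuir model.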

[19] = Binding affinity to EV71 3C protease A144S mutant after 1 hr by intrinsic fluorescence quenching assay; design: species or system Enterovirus A71
[20] = system: Enterovirus A71; test: Antiviral activity against EV71 infected in human RD cells assessed as protection against virus-induced cytopathic effect after 48 hrs by MTS assay; assay type: functional, cell-based; conditions: Enterovirus A
[21] = system: Enterovirus A71; test: Antiviral activity against EV71 infected in African green monkey Vero cells after 48 hrs by plaque assay; assay type: functional, cell-based; conditions: Enterovirus A
[22] = Cytotoxicity against African green monkey Vero cells after 48 hrs by MTT assay; assay type: toxicity, cell-based; conditions: chlorocebus sabaeus

`Cc1ccc2oc(Cc3ccc(NCc4ccccn4)cc3)nc2n1` gave an inhibition [1] of 11.9%.
For `Cc1cccc(CNc2ccc(Cc3nc4ncccc4o3)cc2)n1`, the inhibition [1] was 60% and the IC50 [2] was 31.6 µM.
For `O=c1c(O)c(-c2ccc(O)c(O)c2)oc2cc(O)ccc12` [FISETIN], the EC50 [3] was 84.5 µM.
Compound `Clc1cc(-c2nc3ncccc3o2)ccc1NCc1ccccn1` has an inhibition [1] of 6.65%.
For `Cc1ccc2oc(-c3ccc(NCc4ccccn4)c(Cl)c3)nc2n1`, the inhibition [1] was 6.96%.
With `Cc1cccc(CNc2ccc(-c3nc4nc(C)ccc4o3)cc2Cl)n1` the inhibition [1] was 18.6%.
Work on `O=c1cc(-c2ccccc2)oc2cc(O)cc(O)c12` [CHRYSIN] yielded an EC50 [4] of 15.9 µM.
Compound `Cc1cccc(CNc2ccc(Cc3nc4nc(C)ccc4o3)cc2)n1` has an inhibition [1] of 7.42%.
Work on `C[C@@H]1O[C@@H](OC[C@H]2O[C@@H](Oc3c(-c4ccc(O)c(O)c4)oc4cc(O)cc(O)c4c3=O)[C@H](O)[C@@H](O)[C@@H]2O)[C@H](O)[C@H](O)[C@H]1O` [RUTIN] yielded an EC50 [3] of 110 µM.
`Cc1cccc(CNc2ccc(-c3nc4ncccc4o3)cc2Cl)n1` showed an inhibition [1] of 34.7%.
In the case of `Fc1cc(-c2nc3ncccc3o2)ccc1NCc1ccccn1`, the inhibition [1] is reported as less than 5%.
With `Cc1cccc(CNc2ccc(-c3nc4ncccc4o3)cc2F)n1` the inhibition [1] was 19.2%.
Work on `c1ccc(CNc2ccc(Cc3nc4ncccc4o3)cc2)nc1` yielded an inhibition [1] of 73.7% and an IC50 [2] of 48 µM.
Work on `Cc1ccc2oc(-c3ccc(NCc4ccccn4)c(F)c3)nc2n1` yielded an inhibition [1] of 6.72%.
Work on `COc1cc(-c2cc(=O)c3c(O)cc(OP(=O)(OC(C)C)OC(C)C)cc3o2)cc(OC)c1O` yielded an EC50 [4] of 9.06 µM.
`c1ccc(CNc2ccc(-c3nc4ncccc4o3)cc2)nc1` showed a Ratio IC50 [5] of 2.2, an EC50 [6] of 27.8 µM and an inhibition [1] of 80.2%. The IC50 [7] was 2.28 µM, the inhibition [8] was “Active” and the Ratio IC50 [9] was 9.5. For the same compound, the Activity [10] was “Dose-dependent effect”, the Kd [11] was 13.4 µM and the Ki [12] was 23.3 µM. It also gave an IC50 [13] of 9.73 µM, an EC50 [14] of 22.1 µM and a CC50 at 48 h [15] greater than 200 µM. It also gave a Kd [16] of 25 µM, a Kd [17] of 12.1 µM and a Kd [18] of 16.5 µM. The Kd [19] was 6.37 µM and the IC50 [2] was 21.7 µM.
`CCOC(=O)/C=C/[C@H](C[C@@H]1CCNC1=O)NC(=O)[C@@H](CC(=O)[C@@H](NC(=O)c1cc(C)on1)C(C)C)Cc1ccc(F)cc1` [RUPINTRIVIR] showed an EC50 [6] of 0.00565 µM, an inhibition [1] of 104% and an IC50 [2] of 2.62 µM.
`Cc1ccc2oc(-c3ccc(NCc4ccccn4)cc3)nc2n1` showed an inhibition [1] of 19.2%.
In the case of `Cc1cccc(CNc2ccc(-c3nc4nc(C)ccc4o3)cc2)n1`, the inhibition [1] is reported as less than 5%.
For `Cc1cccc(CNc2ccc(-c3nc4ncccc4o3)cc2)n1`, the inhibition [1] was 68.1% and the IC50 [2] was 40.1 µM.
Compound `Cc1cccc(CNc2ccc(-c3nc4nc(C)ccc4o3)cc2F)n1` has an inhibition [1] of less than 5%.
Work on `O=c1cc(-c2ccc(O)c(O)c2)oc2cc(O[C@@H]3O[C@H](CO)[C@@H](O)[C@H](O)[C@H]3O)cc(O)c12` [GALUTEOLIN] yielded an EC50 [20] of 430 µM.
`C#C[C@@]1(O)[C@H](O)[C@@H](CO)O[C@H]1n1ccc2c(N)ncnc21` showed an EC50 [21] of 0.67 µM, an EC50 [14] of 0.17 µM and a CC50 at 48 h [22] of 120 µM.
